Tests used:
[1] = target: Acetyl-CoA carboxylase 1 (Homo sapiens, UniProt Q13085); assay: Inhibition of human recombinant ACC 1 expressed in baculovirus expression system by FAS-coupled assay
Procedure, shortened: (§1)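 Recombinant human ACC1 or ACC2 (baculovirus-expressed, purified), 2-4.5 nM, preincubated 10 min with compound in DMSO and FAS (1 µg/assay) in 50 mM HEPES pH 7.5, 10 mM sodium citrate, 20 mM MgCl2, 6 mM NaHCO3. Substrate mix then added: 2.4 µM [3H]acetyl-CoA, 47.6 µM acetyl-CoA, 100 µM NADPH, 0.125 mM ATP. Run 30 min at room temperature, stopped with EDTA. [3H]palmitic acid counted on phospholipid FlashPlate. IC50 averaged from 2–4 experiments.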

[2] = target: Acetyl-CoA carboxylase 2 (Homo sapiens, UniProt O00763); assay: Inhibition of human recombinant ACC 2 expressed in baculovirus expression system by FAS-coupled assay; procedure, shortened: as §1
Acetyl-CoA carboxylase 2, sequence (O00763 whole entry): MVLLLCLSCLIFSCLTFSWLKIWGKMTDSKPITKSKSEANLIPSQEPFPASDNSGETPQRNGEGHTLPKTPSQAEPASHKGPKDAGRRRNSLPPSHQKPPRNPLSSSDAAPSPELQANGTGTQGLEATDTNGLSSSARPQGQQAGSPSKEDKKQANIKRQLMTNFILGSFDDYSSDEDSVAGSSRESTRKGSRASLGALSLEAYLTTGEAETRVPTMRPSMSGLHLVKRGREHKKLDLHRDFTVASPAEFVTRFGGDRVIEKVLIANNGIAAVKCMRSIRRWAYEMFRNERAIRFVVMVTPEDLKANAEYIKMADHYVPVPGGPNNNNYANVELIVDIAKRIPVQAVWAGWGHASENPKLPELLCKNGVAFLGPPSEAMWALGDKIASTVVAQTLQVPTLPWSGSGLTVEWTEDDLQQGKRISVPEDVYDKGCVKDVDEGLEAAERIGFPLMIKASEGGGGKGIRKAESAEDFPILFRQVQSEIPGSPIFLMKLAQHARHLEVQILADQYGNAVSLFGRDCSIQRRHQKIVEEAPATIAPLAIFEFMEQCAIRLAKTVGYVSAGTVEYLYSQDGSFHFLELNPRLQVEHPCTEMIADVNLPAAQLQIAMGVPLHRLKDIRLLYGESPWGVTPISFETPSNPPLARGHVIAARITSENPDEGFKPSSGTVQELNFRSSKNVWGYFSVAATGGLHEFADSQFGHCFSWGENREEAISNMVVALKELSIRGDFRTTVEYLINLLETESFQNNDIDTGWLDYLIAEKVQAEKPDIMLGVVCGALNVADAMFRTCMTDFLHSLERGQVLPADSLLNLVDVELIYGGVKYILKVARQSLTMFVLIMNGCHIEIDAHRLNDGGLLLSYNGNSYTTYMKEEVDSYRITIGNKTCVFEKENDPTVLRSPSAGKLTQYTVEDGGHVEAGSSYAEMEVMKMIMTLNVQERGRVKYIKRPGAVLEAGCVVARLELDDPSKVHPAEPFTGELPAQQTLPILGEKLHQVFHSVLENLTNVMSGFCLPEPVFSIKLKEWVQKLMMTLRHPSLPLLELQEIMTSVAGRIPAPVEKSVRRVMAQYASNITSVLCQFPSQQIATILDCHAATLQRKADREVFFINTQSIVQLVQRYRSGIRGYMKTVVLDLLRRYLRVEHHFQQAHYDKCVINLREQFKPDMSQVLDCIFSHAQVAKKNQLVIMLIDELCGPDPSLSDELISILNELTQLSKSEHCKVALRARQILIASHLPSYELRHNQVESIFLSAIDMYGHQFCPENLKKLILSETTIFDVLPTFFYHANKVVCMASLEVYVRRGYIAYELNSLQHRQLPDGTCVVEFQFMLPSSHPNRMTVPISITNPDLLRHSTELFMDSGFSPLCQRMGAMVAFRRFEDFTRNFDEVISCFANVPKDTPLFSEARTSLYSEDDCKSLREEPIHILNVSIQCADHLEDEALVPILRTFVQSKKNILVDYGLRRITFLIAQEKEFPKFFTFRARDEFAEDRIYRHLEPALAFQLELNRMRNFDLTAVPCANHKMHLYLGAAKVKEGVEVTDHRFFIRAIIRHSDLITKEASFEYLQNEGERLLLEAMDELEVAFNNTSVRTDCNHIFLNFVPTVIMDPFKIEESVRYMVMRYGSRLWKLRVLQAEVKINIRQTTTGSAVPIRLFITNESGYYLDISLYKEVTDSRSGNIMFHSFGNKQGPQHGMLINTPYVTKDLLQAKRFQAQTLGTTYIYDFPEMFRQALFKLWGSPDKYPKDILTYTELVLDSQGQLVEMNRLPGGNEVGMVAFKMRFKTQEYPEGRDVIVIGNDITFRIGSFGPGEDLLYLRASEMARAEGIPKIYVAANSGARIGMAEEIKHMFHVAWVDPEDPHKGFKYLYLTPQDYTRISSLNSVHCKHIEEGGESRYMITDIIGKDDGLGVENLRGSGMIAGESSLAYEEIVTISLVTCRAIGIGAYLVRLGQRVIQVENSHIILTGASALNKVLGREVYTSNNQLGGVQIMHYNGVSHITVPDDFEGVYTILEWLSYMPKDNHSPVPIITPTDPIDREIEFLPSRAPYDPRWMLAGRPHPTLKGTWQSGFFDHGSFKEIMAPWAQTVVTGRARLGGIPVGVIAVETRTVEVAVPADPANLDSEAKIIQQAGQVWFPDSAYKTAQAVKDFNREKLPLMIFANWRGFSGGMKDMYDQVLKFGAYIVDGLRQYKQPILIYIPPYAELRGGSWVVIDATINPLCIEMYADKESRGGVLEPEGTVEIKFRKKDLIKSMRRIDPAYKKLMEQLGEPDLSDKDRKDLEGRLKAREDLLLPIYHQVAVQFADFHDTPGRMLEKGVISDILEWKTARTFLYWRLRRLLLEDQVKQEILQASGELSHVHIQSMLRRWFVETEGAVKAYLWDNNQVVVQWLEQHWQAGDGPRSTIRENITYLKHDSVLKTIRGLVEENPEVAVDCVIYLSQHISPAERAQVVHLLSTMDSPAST

[3] = species: Homo sapiens; assay: Selectivity ratio of IC50 for human ACC 2 to IC50 for human ACC 1
[4] = species: Homo sapiens; assay: Selectivity ratio of IC50 for human ACC 1 to IC50 for human ACC 2

| IC50 [1] [µM] | IC50 [2] [µM] | Selectivity ratio [3] | Selectivity ratio [4] | SMILES |
| --- | --- | --- | --- | --- |
| > 30 | 2.54 | – | – | CCCOc1ccc(Oc2ccc(-c3ccc(C(C)NC(=O)c4cn[nH]c4)cc3)cn2)cc1 (stereo unspecified) |
| 0.036 | 0.609 | 17 | – | CCCOc1cccc(Oc2ccc(-c3ccc(C(C)NC(=O)c4cn[nH]c4)cc3)cc2)c1 (stereo unspecified) |
| > 30 | > 30 | – | – | CC(=O)NC(C)c1ccc(-c2ccc(Oc3ccc(OCc4ccccc4)cc3)cc2)cc1 (stereo unspecified) |
| 0.081 | 0.114 | – | – | CCCc1ccc(Oc2ccc(-c3ccc(C(C)NC(C)=O)cc3)cc2)cc1 (stereo unspecified) |
| 2.77 | > 30 | – | – | CCCOc1ccc(Oc2ccc(-c3ccc(C(C)NC(=O)CCC)cc3)cc2)cc1 (stereo unspecified) |
| 0.049 | 0.032 | – | – | CC(=O)NC(C)c1ccc(-c2ccc(Oc3cccc(Oc4ccccc4)c3)nc2)cc1 (stereo unspecified) |
| 0.035 | 0.113 | – | – | CC(=O)NC(C)c1ccc(-c2ccc(Oc3ccc(C(=O)c4ccccc4)cc3)cc2)cc1 (stereo unspecified) |
| 0.319 | 0.141 | – | – | CCCOc1ccc(Oc2ccc(-c3ccc(C(C)NC(=O)C4CC4)cc3)cn2)cc1 (stereo unspecified) |
| 0.11 | 0.018 | – | 6 | CCCOc1ccc(Oc2ccc(-c3ccc(C(C)NC(C)=O)cc3)cn2)cc1 (stereo unspecified) |
| 0.017 | 0.014 | – | – | CCCOc1ccc(Oc2ccc(-c3ccc(C(C)NC(C)=O)cc3)cc2)cc1 (stereo unspecified) |
| > 30 | 0.274 | – | > 100 | CCOc1ccc(Oc2ccc(-c3ccc(C(C)NC(C)=O)cc3)cn2)cc1 (stereo unspecified) |
| 0.013 | 0.012 | – | – | CCCOc1cccc(Oc2ccc(-c3ccc(C(C)NC(C)=O)cc3)cc2)c1 (stereo unspecified) |
| > 30 | 1.51 | – | – | CCCCC(=O)NC(C)c1ccc(-c2ccc(Oc3ccc(OCCC)cc3)nc2)cc1 (stereo unspecified) |
| > 30 | > 30 | – | – | CCCCC(=O)NC(C)c1ccc(-c2ccc(Oc3ccc(OCCC)cc3)cc2)cc1 (stereo unspecified) |
| 0.069 | 0.035 | – | 2 | CCCOc1ccc(Oc2ccc(-c3ccc(C(C)NC(=O)CC)cc3)cn2)cc1 (stereo unspecified) |
| 0.14 | 0.268 | – | – | CC(=O)NC(C)c1ccc(-c2ccc(Oc3ccc(-c4c(O)ccc5c4CCCC5)cc3)cc2)cc1 (stereo unspecified) |
| 0.041 | 0.016 | – | – | CC(=O)NC(C)c1ccc(-c2ccc(Oc3cccc(Oc4ccccc4)c3)cc2)cc1 (stereo unspecified) |
| > 30 | 0.373 | – | > 80 | COc1cccc(Oc2ccc(-c3ccc(C(C)NC(C)=O)cc3)cc2)c1 (stereo unspecified) |
| 0.089 | > 30 | > 300 | – | COCCc1ccc(Oc2ccc(-c3ccc(C(C)NC(C)=O)cc3)cc2)cc1 (stereo unspecified) |
| 0.035 | 0.008 | – | – | CCCOc1ccc(Oc2ccc(-c3ccc([C@H](C)NC(C)=O)cc3)cn2)cc1 |
| 0.188 | 0.214 | – | – | CCCOc1ccc(Oc2ccc(-c3ccc(C(C)NC(=O)C(C)C)cc3)cc2)cc1 (stereo unspecified) |

| IC50 [1] [µM] | IC50 [2] [µM] | Selectivity ratio [3] | Selectivity ratio [4] | SMILES |
| --- | --- | --- | --- | --- |
| 4.2 | 0.494 | – | – | CCCOc1ccc(Oc2ccc(-c3ccc(C(C)NC(=O)CCC)cc3)cn2)cc1 (stereo unspecified) |
| 0.016 | 0.035 | – | – | CC(=O)NC(C)c1ccc(-c2ccc(Oc3ccc(OC(C)C)cc3)cc2C)cc1 (stereo unspecified) |
| 0.047 | 0.202 | – | – | CCCOc1ccc(Oc2ccc(-c3ccc(C(C)NC(=O)CC)cc3)cc2)cc1 (stereo unspecified) |
| 1.63 | 0.119 | – | 14 | CCOc1ccc(Oc2ccc(-c3ccc(C(C)NC(C)=O)cc3)cc2)cc1 (stereo unspecified) |
| 2.49 | 0.303 | – | – | CC(=O)NC(C)c1ccc(-c2ccc(Oc3ccc(OC(C)C)cc3)cc2)c(C)c1 (stereo unspecified) |
| 2.06 | 1.84 | – | – | CCCOc1ccc(Oc2ccc(-c3ccc(C(C)NC(=O)C(C)O)cc3)cc2)cc1 (racemic) |
| 0.017 | 0.033 | – | – | CC(=O)NC(C)c1ccc(-c2ccc(Oc3ccc(OC(C)C)cc3)cc2)cc1 (stereo unspecified) |
| 0.753 | 0.718 | – | – | CCCOc1ccc(Oc2ccc(-c3ccc(C(C)NC(=O)COC)cc3)cc2)cc1 (stereo unspecified) |
| 0.296 | 0.55 | – | – | CCCOc1ccc(Oc2ccc(-c3ccc(C(C)NC(=O)C4CC4)cc3)cc2)cc1 (stereo unspecified) |
| > 30 | 0.881 | – | – | CCCOc1ccc(Oc2ccc(-c3ccc(C(C)NC(=O)COC)cc3)cn2)cc1 (stereo unspecified) |
| 8.15 | 0.227 | – | – | CCCOc1ccc(Oc2ccc(-c3ccc(C(C)NC(=O)OCC)cc3)cn2)cc1 (stereo unspecified) |
| > 30 | 3.1 | – | – | CCCOc1ccc(Oc2ccc(-c3ccc(C(C)NC(=O)OCC)cc3)cc2)cc1 (stereo unspecified) |
| 0.592 | 0.088 | – | – | CC(=O)NC(C)c1ccc(-c2ccc(Oc3ccc(OC(C)C)cc3)cc2C)c(C)c1 (stereo unspecified) |
| 0.415 | 0.093 | – | – | CC(=O)NC(C)c1ccc(-c2ccc(Oc3ccc(OC(C)C)cc3)nc2)cc1 (stereo unspecified) |
| 0.014 | 0.007 | – | – | CC(=O)NC(C)c1ccc(-c2ccc(Oc3ccc(Oc4ccccc4)cc3)cc2)cc1 (stereo unspecified) |
| 8.58 | 0.102 | – | 84 | CCOc1cccc(Oc2ccc(-c3ccc(C(C)NC(C)=O)cc3)cc2)c1 (stereo unspecified) |
| 0.039 | 0.945 | 24 | – | CC(=O)NC(C)c1ccc(-c2ccc(Oc3ccc(Cc4ccccc4)cc3)cc2)cc1 (stereo unspecified) |
| 0.451 | 0.156 | – | – | CCCOc1ccc(Oc2ccc(-c3ccc(C(C)NC(=O)C(C)C)cc3)cn2)cc1 (stereo unspecified) |
| > 30 | 0.777 | – | – | CCCOc1ccc(Oc2ccc(-c3ccc([C@@H](C)NC(C)=O)cc3)cn2)cc1 |
| 0.058 | 0.117 | – | – | CC(=O)NC(C)c1ccc(-c2ccc(Oc3ccc(OCc4ccccc4)cc3)nc2)cc1 (stereo unspecified) |

— ChEMBL document CHEMBL1156049, “Potent biphenyl- and 3-phenyl pyridine-based inhibitors of acetyl-CoA carboxylase” (Bioorg Med Chem Lett, 2009)
